Compound activity from PubChem BioAssay.
This is a sample that favours compounds with a hit; in the whole collection about 4.8% have one here.
PAFAH2 inh = inhibitors of human PAFAH2. Q99487. recombinant PAFAH2, FP-rhodamine activity probe, fluorescence polarization. inhibition, % at 3.39 µM. 340,000 compounds, 0.99% hits. AID 492956;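 active = inhibition above the mean over all tested compounds plus 3 SD, cut at about 30% in these data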;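 also: inhibitors block probe labeling of enzyme so polarization drops; 0% = enzyme with DMSO and 100% = wells lacking PAFAH2 protein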
UCH37 inh = blocks the human deubiquitinase UCH37; Q9Y5K5; inhibition, % (concentration not given with the values); purified proteasome/UCH37, Ub-AMC cleavage fluorescence; AID 588478; 330,000 compounds, 0.33% hits;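 active = mean inhibition over replicate wells above about 20%, limit read from the data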;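 also: 0% = compound-free wells with enzyme and 100% = wells lacking proteasome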
Target sequence (Q9Y5K5 whole entry, looked up): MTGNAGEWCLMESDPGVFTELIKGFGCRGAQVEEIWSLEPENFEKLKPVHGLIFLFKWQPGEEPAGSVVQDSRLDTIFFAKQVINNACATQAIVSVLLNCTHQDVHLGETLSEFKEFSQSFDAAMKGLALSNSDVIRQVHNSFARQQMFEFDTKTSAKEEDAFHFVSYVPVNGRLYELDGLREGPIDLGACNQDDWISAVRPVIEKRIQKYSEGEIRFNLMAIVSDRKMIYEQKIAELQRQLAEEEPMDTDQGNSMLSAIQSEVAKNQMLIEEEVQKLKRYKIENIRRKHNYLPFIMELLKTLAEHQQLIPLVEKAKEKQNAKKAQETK
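Material: Human UCH37 enzyme supplied as purified proteasome complex | Schedule: 30 min preincubation with enzyme, 25 min cleavage at room temperature | Detection: AMC fluorescence 355/460 nm | Measure: % inhibition of Ub-AMC cleavage fluorescence | Controls: Wells without proteasome as full block, compound-free enzyme plus substrate as uninhibited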
pPAFAH inh = pPAFAH (human) enzyme inhibition | recombinant pPAFAH, FP-rhodamine probe fluorescence polarization | inhibition, % at 3.39 µM | 330,000 compounds, 1.5% hits | AID 463082;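 active = inhibition above the mean inhibition across the screen plus 3 SD, cut at about 25% in these data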;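 also: inhibitors block binding of the rhodamine activity-based probe so polarization drops; 0% = enzyme with DMSO and 100% = wells lacking pPAFAH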
GRIN3A LBD mod = NR3A (human) ligand-binding domain modulation; NR3A LBD differential scanning fluorimetry, Tm shift; 0% = protein alone, 100% = glycine-bound protein; Tm shift relative to glycine control, % at 25 µM; 340,000 compounds, 2.5% hits;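 active = melting temperature shift of at least 10% of the positive control shift, at one fixed dose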
PAFAH1B2 FP inh = blocks human PAF acetylhydrolase 1b catalytic subunit 2. P68402. recombinant PAFAH1B2, FP-rhodamine activity probe, fluorescence polarization. inhibition, % at 3.39 µM. 340,000 compounds, 1.2% hits;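 active = inhibition above the mean of all tested compounds plus 3 SD, cut at about 24% in these data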;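 also: 0% = enzyme with DMSO and 100% = wells lacking PAFAH1B2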
PAFAH1B3 FP inh = PAFAH1B3 (human) inhibition. recombinant PAFAH1B3, FP-rhodamine probe, fluorescence polarization. inhibition, % at 3.39 µM. 340,000 compounds, 0.28% hits. AID 492972;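 active = inhibition above the screen-wide average of all tested compounds plus 3 SD, cut at about 25% in these data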;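 also: 0% = enzyme with DMSO only and 100% = wells lacking PAFAH1B3 protein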
pPAFAH FP conf = confirmation of human plasma PAF acetylhydrolase (pPAFAH) inhibitors | 2,300 compounds, 72% hits | recombinant pPAFAH, FP-Rh probe fluorescence polarization | inhibition, % at 3.39 µM | shares compounds with pPAFAH inh;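 active = mean inhibition of the triplicate above the hit cutoff set for the earlier primary screen, cut at about 25% in these data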;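 also: 0% = enzyme with DMSO and 100% = wells lacking pPAFAH enzyme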
Starred values were filed as active, the others as inactive.

For Cc1ccc(C(=O)N/N=C/c2cccc(OC(=O)/C=C/c3ccco3)c2)cn1 the results were pPAFAH inh 5 and GRIN3A LBD mod 0.
For COc1ccc(N2CCN(C(=O)COC(=O)c3cccc(S(=O)(=O)Nc4cccc(C)c4)c3)CC2)cc1 the results were PAFAH2 inh 3, UCH37 inh 1, pPAFAH inh 40*, GRIN3A LBD mod -4, PAFAH1B2 FP inh -4, PAFAH1B3 FP inh 2 and pPAFAH FP conf 44*.
`C/C(N)=C(/C#N)C(=O)COC(=O)c1cc(C)n(-c2ccc(F)cc2)c1C` gave PAFAH2 inh 7, UCH37 inh 5, pPAFAH inh 36*, GRIN3A LBD mod 7, PAFAH1B2 FP inh 5, PAFAH1B3 FP inh 7 and pPAFAH FP conf 28*.
`COc1cc(C(=O)NCC2CCCCC2)cc(OC)c1OC` gave PAFAH2 inh -2, UCH37 inh 2, pPAFAH inh 2, GRIN3A LBD mod 1, PAFAH1B2 FP inh 2 and PAFAH1B3 FP inh 3.
O=C(O)c1ccccc1N/N=C/c1cc(Br)cc(Br)c1O was read as PAFAH2 inh 35*, pPAFAH inh 41*, GRIN3A LBD mod 2, PAFAH1B2 FP inh 12, PAFAH1B3 FP inh 10 and pPAFAH FP conf 62*.
Screening COc1cc(C(=O)NN=C(C)Cc2ccccc2)cc(OC)c1OC returned UCH37 inh 2.
COC(=O)COc1ccc(C2Nc3c(Cl)ccc(C(=O)O)c3C3C=CCC32)cc1 (centres undefined) was read as PAFAH2 inh 28, UCH37 inh -9, pPAFAH inh 36*, GRIN3A LBD mod -2, PAFAH1B2 FP inh 3, PAFAH1B3 FP inh 6 and pPAFAH FP conf 11.
For Cc1ccc(N=C2NC(=O)/C(=C/C=C/c3ccco3)S2)cc1 the results were PAFAH2 inh 21, UCH37 inh 4, pPAFAH inh 68*, GRIN3A LBD mod 2, PAFAH1B2 FP inh 0, PAFAH1B3 FP inh 13 and pPAFAH FP conf 33*.
COc1cc(C=NNC(=O)c2c(-c3ccccc3)noc2C)ccc1O was read as UCH37 inh 5.
`N#Cc1c(SCC(=O)Nc2cccc(C(F)(F)F)c2)sc2c(O)cc(=O)[nH]c12` gave PAFAH2 inh 18, UCH37 inh 9, pPAFAH inh 40*, GRIN3A LBD mod 10*, PAFAH1B2 FP inh 11, PAFAH1B3 FP inh 13 and pPAFAH FP conf 11.
COc1cc(C=Nn2c(C)n[nH]c2=S)ccc1OCc1ccc(F)cc1 was read as UCH37 inh 0.
CC(C)COC(=O)c1cc(-c2ccc(C=Nn3cnnc3)o2)ccc1Cl was read as UCH37 inh -14.
CNc1ccc2c3c(cccc13)C(=O)N(C)C2=O was read as PAFAH2 inh 71*, pPAFAH inh 54*, GRIN3A LBD mod -1, PAFAH1B2 FP inh 58*, PAFAH1B3 FP inh 68* and pPAFAH FP conf 39*.
`CCSc1nnc(NC(=O)C2Cc3ccccc3CN2S(=O)(=O)CC)s1` (centres undefined) gave PAFAH2 inh 2, UCH37 inh 5, pPAFAH inh 8, GRIN3A LBD mod -5, PAFAH1B2 FP inh 2 and PAFAH1B3 FP inh 3.
`CC(=O)Nc1ccc(/C=C2\Sc3ccccc3C2=O)cc1` gave PAFAH2 inh -4, UCH37 inh 2, pPAFAH inh 4, GRIN3A LBD mod 8, PAFAH1B2 FP inh 5 and PAFAH1B3 FP inh -3.
COc1ccc(CC(=O)Nc2cccc(/C(C)=N/NC(=O)c3cccc([N+](=O)[O-])c3)c2)cc1 was read as PAFAH2 inh -2, pPAFAH inh 80*, GRIN3A LBD mod -7, PAFAH1B2 FP inh 3, PAFAH1B3 FP inh 0 and pPAFAH FP conf 5.
For C[C@H](CO)N1C[C@H](C)[C@@H](CN(C)S(C)(=O)=O)Oc2ccc(NC(=O)Nc3ccc(C(F)(F)F)cc3)cc2C1=O the results were PAFAH2 inh -14, UCH37 inh 1, pPAFAH inh 44*, GRIN3A LBD mod 2, PAFAH1B2 FP inh 1, PAFAH1B3 FP inh 1 and pPAFAH FP conf 45*.
